From ChEMBL document CHEMBL1155029, “Novel amodiaquine congeners as potent antimalarial agents” (Bioorg Med Chem, 2008) come the findings set out here.

Structures are written as SMILES.

Experiment [1] has as its system Plasmodium falciparum. Nature of the experiment: Antimalarial activity against chloroquine-sensitive Plasmodium falciparum D10 as LDH reporter activity. Format: functional, organism-based. The method in brief: (§1)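 Asynchronous P. falciparum cultures (1–1.5% parasitaemia, 1% final hematocrit) exposed to serial dilutions for 72 h at 37 °C under 1% O2/5% CO2/94% N2. Compounds dissolved in water or DMSO, diluted in medium (final DMSO <1%). Growth read as pLDH activity (OD650, modified Makler method). IC50 given as mean ± SD of at least three experiments in duplicate.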

Experiment [2] concerns Plasmodium falciparum. Nature of the experiment: Antimalarial activity against chloroquine-resistant Plasmodium falciparum W2 as LDH activity. Format: functional, organism-based. The method in brief: as §1
A short description of experiment [3]: Ratio of IC50 for chloroquine-resistant Plasmodium falciparum W2 to IC50 for chloroquine-sensitive Plasmodium falciparum D10. Format: functional.
Experiment [4] has as its system Plasmodium falciparum. Nature of the experiment: Relative selectivity against Plasmodium falciparum W2 as IC50 ratio compared to chloroquine. Format: functional. The method in brief:
(§2)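 Asynchronous P. falciparum cultures (D-10 or W-2; 1–1.5% parasitaemia, 1% haematocrit) incubated 72 h at 37 °C under 1% O2/5% CO2/94% N2 with serial drug dilutions (water or DMSO, final DMSO <1%). Growth read as pLDH activity at OD650. Chloroquine IC50 divided by compound IC50 within each experiment, ratios averaged.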

For experiment [5], the system named is Plasmodium falciparum. Nature of the experiment: Relative selectivity against Plasmodium falciparum D10 as IC50 ratio compared to chloroquine. Format: functional. In a few lines:
as §2

Experiment [6] can be described thus: Cytotoxicity against mouse WEHI13 cells by MTT assay. The format is cell-based. The method in brief: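 Murine WEHI clone 13 fibrosarcoma cells in RPMI 1640 with 10% FCS and glutamine, treated with serial compound dilutions 72 h at 37 °C, 5% CO2. MTT added for 3 h, formazan solubilized in SDS/DMF lysing buffer pH 4.7, absorbance 550 nm against 650 nm reference. IC50 is dose giving 50% growth inhibition.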

Experiment [7] is described as follows: Cytotoxicity against HMEC1 cells by MTT assay. Format: cell-based. The note with it: Homo sapiens, HMEC-1. In a few lines:
(§3)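 Human cell lines (SV40-immortalized microvascular endothelial HMEC-1 in MCDB 131 with 10% FCS, EGF, hydrocortisone, glutamine, Hepes; K562 in RPMI 1640 with 10% FCS, glutamine) exposed to serial compound dilutions 72 h at 37 °C, 5% CO2. MTT added 3 h; formazan dissolved in SDS/DMF buffer pH 4.7, read 550 nm (ref 650 nm). IC50 for 50% growth inhibition.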
(Tetrazolium dyes change colour on reduction, which living cells bring about.)

The test system of experiment [8] is K562. Nature of the experiment: Cytotoxicity against human K562 cells by MTT assay. Format: cell-based. In a few lines:
as §3

A word on the IC50: it is the point on the concentration scale where inhibition reaches its midpoint. A low value points to greater potency in that assay. Take `Cc1cc(CN2CCCC2)c(C)n1Nc1ccnc2cc(Cl)ccc12`: the IC50 stood at 80.7 nM in experiment [1] and 336 nM in experiment [2]. The Ratio IC50 in experiment [3] amounted to 4.2; in experiment [4], 0.7; in experiment [5], 0.2.
For the compound `Oc1cc(Nc2ccnc3cc(Cl)ccc23)ccc1CNC[C@@H]1CCCN2CCCC[C@H]12`, the IC50 in experiment [6] worked out at 4430 nM; in experiment [1], 8.5 nM; in experiment [2], 14.3 nM; in experiment [7], 7940 nM. Also, the “Ratio IC50” value came out at 22 in experiment [4] and 2.8 in experiment [5].
As to `Oc1cc(Nc2ccnc3cc(Cl)ccc23)ccc1CNCCC12CCCN1CCC2`, the IC50 in experiment [6] was 12200 nM; in experiment [1], 90.3 nM; in experiment [2], 153 nM. The Ratio IC50 is 1.7 in experiment [3], 2.1 in experiment [4] and 0.3 in experiment [5].
As to `CCN(CC)Cc1cc(C)n(Nc2ccnc3cc(Cl)ccc23)c1C`, the IC50 in experiment [1] stood at 69 nM; in experiment [2], 193 nM. For the same compound, the figures for the Ratio IC50 in experiment [3], in experiment [4] and in experiment [5] were 2.8, 1.2 and 0.2, respectively.
For the compound `CCN(CC)Cc1cc(-c2ccc(Cl)cc2)n(Nc2ccnc3cc(Cl)ccc23)c1C`, the IC50 in experiment [6] is 1450 nM; in experiment [1], 26.1 nM; in experiment [2], 42.5 nM; in experiment [7], 5810 nM. Besides, the values for the Ratio IC50 in experiment [3], in experiment [4] and in experiment [5] were 1.6, 18.5 and 0.9, respectively.
As to `Cc1cc(CNC[C@@H]2CCCN3CCCC[C@H]23)c(C)n1Nc1ccnc2cc(Cl)ccc12`, the IC50 in experiment [6] was found to be 5510 nM; in experiment [1], 70.7 nM; in experiment [2], 53.4 nM; in experiment [7], 5400 nM. Moreover, the values for the Ratio IC50 in experiment [3], in experiment [4] and in experiment [5] were 0.8, 3.1 and 0.4, respectively.
Turning to `CCN(CC)Cc1ccc(Nc2ccnc3cc(Cl)ccc23)cc1O` [ISOQUINE], the figures for the IC50 in experiment [1] and in experiment [2] were 23.7 nM and 30.2 nM, respectively. Moreover, the Ratio IC50 turned out to be 1.3 in experiment [3], 17.6 in experiment [4] and 1.3 in experiment [5].
As to `CCN(CC)CCCC(C)Nc1ccnc2cc(Cl)ccc12` (stereo not given) [CHLOROQUINE], the results for the IC50 in experiment [8], in experiment [6] and in experiment [7] were 29000 nM, greater than 38000 nM and greater than 32000 nM, respectively.
With `Oc1cc(Nc2ccnc3cc(Cl)ccc23)ccc1CNCC12CCCN1CCC2`, the IC50 in experiment [1] is 81.9 nM; in experiment [2], 77 nM. Further, the Ratio IC50 in experiment [3] was found to be 0.9; in experiment [4] it was 2.2; in experiment [5], 0.4.
In the case of `Cc1cc(CNC(C)(C)C)c(C)n1Nc1ccnc2cc(Cl)ccc12`, the values for the IC50 in experiment [1] and in experiment [2] were 48.6 nM and 255 nM, respectively. The Ratio IC50 in experiment [3] amounted to 5.3; in experiment [4], 0.9; in experiment [5], 0.3.
`Cc1cc(CNCC23CCCN2CCC3)c(C)n1Nc1ccnc2cc(Cl)ccc12`: the figures for the IC50 in experiment [1] and in experiment [2] were 222 nM and 358 nM, respectively. The Ratio IC50 was 1.6 in experiment [3], 0.5 in experiment [4] and 0.1 in experiment [5].
In the case of `Cc1c(CNC[C@@H]2CCCN3CCCC[C@H]23)cc(-c2ccccc2)n1Nc1ccnc2cc(Cl)ccc12`, the IC50 came to 1680 nM in experiment [8]; 7440 nM in experiment [6]; 36.5 nM in experiment [1]; 515 nM in experiment [2]; 13500 nM in experiment [7]. Also, the Ratio IC50 was 14.1 in experiment [3], 1.1 in experiment [4] and 0.8 in experiment [5].
On to `Clc1ccc2c(Nc3ccc(CNC[C@@H]4CCCN5CCCC[C@H]45)c(Cl)c3)ccnc2c1`, for which the IC50 in experiment [6] turned out to be 2770 nM; in experiment [1], 23.6 nM; in experiment [2] it was 28.8 nM; in experiment [7], 5520 nM. The Ratio IC50 in experiment [3] came out at 1.2; in experiment [4] it was 28; in experiment [5], 1.8.
Consider `Cc1c(CNCC[C@@H]2CCCN3CCCC[C@H]23)cc(-c2ccccc2)n1Nc1ccnc2cc(Cl)ccc12`, for which the IC50 was 2610 nM in experiment [8]; 7220 nM in experiment [6]; 154 nM in experiment [1]; 776 nM in experiment [2]; 14600 nM in experiment [7]. The Ratio IC50 in experiment [3] is 5; in experiment [4], 0.8; in experiment [5], 0.2.
On to `Cc1c(CNC(C)(C)C)cc(-c2ccccc2)n1Nc1ccnc2cc(Cl)ccc12`, for which the figures for the IC50 in experiment [1] and in experiment [2] were 63.5 nM and 1180 nM, respectively. The results for the Ratio IC50 in experiment [3], in experiment [4] and in experiment [5] were 18.5, 0.7 and 0.4, respectively.
Consider `CCN(CC)Cc1cc(-c2ccccc2)n(Nc2ccnc3cc(Cl)ccc23)c1C`, for which the IC50 in experiment [8] was 3620 nM; in experiment [6] it was 4380 nM; in experiment [1], 42.7 nM; in experiment [2] it was 59.2 nM; in experiment [7], 16700 nM. Moreover, the Ratio IC50 in experiment [3] was 1.4; in experiment [4] it was 9.9; in experiment [5], 0.7.
On to `Cc1c(CN2CCCC2)cc(-c2ccc(Cl)cc2)n1Nc1ccnc2cc(Cl)ccc12`, for which the IC50 in experiment [6] was found to be 2060 nM; in experiment [1] it was 30.7 nM; in experiment [2] it was 49.6 nM; in experiment [7] it was 7180 nM. The figures for the Ratio IC50 in experiment [3], in experiment [4] and in experiment [5] were 1.6, 15.8 and 0.8, respectively.
As to `Cc1c(CN2CCCC2)cc(-c2ccccc2)n1Nc1ccnc2cc(Cl)ccc12`, the IC50 in experiment [8] was 2920 nM; in experiment [6], 3880 nM; in experiment [1] it was 42.9 nM; in experiment [2] it was 140 nM; in experiment [7] it was 12900 nM. Besides, the Ratio IC50 was 3.3 in experiment [3], 4.2 in experiment [4] and 0.7 in experiment [5].
